Values after ≈ are worked out from the molar mass of the structure shown.
What was measured:
Candida albicans [1] = assay: In vitro antifungal activity against Candida albicans 13004 by broth microdilution method; type: functional
Outline: (§1)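 Broth microdilution run to NCCLS M27-A guidelines. MIC read per that standard.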

Aspergillus fumigatus [2] = assay: In vitro antifungal activity against Aspergillus fumigatus 8004 by broth microdilution method; type: functional; outline: as §1
Candida albicans [3] = assay: In vitro antifungal activity against Candida albicans FP633 by broth microdilution method; type: functional; outline: as §1
Aspergillus fumigatus [4] = assay: In vitro antifungal activity against Aspergillus fumigatus FP1305 by broth microdilution method; type: functional; outline: as §1
Mus musculus [5] = species: Mus musculus; assay: Ability to hemolyze ICR mouse RBCs at 1 mg/mL using microtiter red blood cell hemolysis assay.
Mus musculus [6] = assay: Compound was evaluated in vivo for antifungal activity and efficacy in disseminated murine candidiasis was determined; type: functional
Candida albicans [7] = assay: In vitro antifungal activity against Candida albicans FP579 by agar dilution method using Sabouraud Dextrose agar.; type: functional
Outline: (§2)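 Agar dilution on Sabouraud Dextrose agar. MIC taken as the lowest concentration that inhibits visible growth.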

[8] = test system: Meyerozyma guilliermondii; assay: In vitro antifungal activity against Candida guilliermondii FP587 by agar dilution method using Sabouraud Dextrose agar.; type: functional; outline: as §2
Candida albicans [9] = assay: In vitro Antifungal activity against Candida albicans FP633 by agar dilution method using Sabouraud Dextrose agar.; type: functional; outline: as §2
Candida tropicalis = assay: In vitro antifungal activity against Candida tropicalis 8001 by agar dilution method using Sabouraud Dextrose agar.; type: functional; outline: as §2
Candida parapsilosis = assay: In vitro antifungal activity against Candida parapsilosis 15001 by agar dilution method using Sabouraud Dextrose agar.; type: functional; settings: Lodderomyces parapsilosis; outline: as §2

CCCCCCCCCCCCC[C@H](CC(=O)N[C@H](C(=O)N[C@H](C)C(=O)N[C@@H](Cc1ccc(OCC(=O)NCCN)cc1)C(=O)N[C@H](C(=O)N1C[C@H](O)C[C@H]1C(=O)N[C@H](C(=O)N[C@H](C(=O)N1CC[C@H](O)[C@H]1C(=O)N[C@H](C(=O)NCC(=O)N[C@H](C(N)=O)[C@@H](C)O)[C@H](O)CC(N)=O)[C@@H](C)O)[C@@H](C)O)C(C)C)[C@@H](C)O)OC(=O)[C@@H](C)CCCN.Cl
MIC (Candida albicans [1]): 1 µg/mL | MIC (Aspergillus fumigatus [2]): 1 µg/mL | MIC (Candida albicans [3]): 1 µg/mL | MIC (Aspergillus fumigatus [4]): 0.5 µg/mL | Hemolytic activity (Mus musculus [5]): 45%

CCCCCCCCCCCCC[C@H](CC(=O)N[C@H](C(=O)N[C@@H](C)C(=O)N[C@@H](Cc1ccc(OCC(=O)O)c(NC(=O)CCN)c1)C(=O)N[C@H](C(=O)N1C[C@H](O)C[C@H]1C(=O)N[C@@H](C(=O)N[C@H](C(=O)N1CC[C@H](O)[C@H]1C(=O)N[C@H](C(=O)NCC(=O)N[C@H](C(N)=O)[C@@H](C)O)[C@H](O)CC(N)=O)[C@@H](C)O)[C@@H](C)O)C(C)C)[C@@H](C)O)OC(=O)[C@@H](C)CCCN.Cl
MIC (Candida albicans [1]): 0.5 µg/mL | MIC (Aspergillus fumigatus [2]): 0.5 µg/mL | MIC (Candida albicans [3]): 0.5 µg/mL | ED50 (Mus musculus [6]): 0.72 mg/kg | MIC (Aspergillus fumigatus [4]): 0.125 µg/mL | Hemolytic activity (Mus musculus [5]): 23%

CCCCCCCCCCCCC[C@H](CC(=O)N[C@@H](C(=O)N[C@H](C)C(=O)N[C@@H](Cc1ccc(O)c(NC(=O)C[C@H](N)C(=O)O)c1)C(=O)N[C@H](C(=O)N1C[C@H](O)C[C@H]1C(=O)N[C@@H](C(=O)N[C@H](C(=O)N1CC[C@H](O)[C@H]1C(=O)N[C@H](C(=O)NCC(=O)N[C@@H](C(N)=O)[C@@H](C)O)[C@H](O)CC(N)=O)[C@@H](C)O)[C@@H](C)O)C(C)C)[C@@H](C)O)OC(=O)[C@@H](C)CCCN
MIC (Candida albicans [1]): 1 µg/mL (≈ 0.595 µM) | MIC (Aspergillus fumigatus [2]): 0.5 µg/mL (≈ 0.298 µM) | MIC (Candida albicans [3]): 0.5 µg/mL (≈ 0.298 µM) | ED50 (Mus musculus [6]): 0.8 mg/kg | MIC (Aspergillus fumigatus [4]): 0.25 µg/mL (≈ 0.149 µM) | Hemolytic activity (Mus musculus [5]): 75%

CCCCCCCCCCCCC[C@H](CC(=O)N[C@@H](C(=O)N[C@H](C)C(=O)N[C@@H](Cc1ccc(O)c(NC(=O)CC[C@H](N)C(=O)O)c1)C(=O)N[C@H](C(=O)N1C[C@H](O)C[C@H]1C(=O)N[C@@H](C(=O)N[C@H](C(=O)N1CC[C@H](O)[C@H]1C(=O)N[C@H](C(=O)NCC(=O)N[C@@H](C(N)=O)[C@@H](C)O)[C@H](O)CC(N)=O)[C@@H](C)O)[C@@H](C)O)C(C)C)[C@@H](C)O)OC(=O)[C@@H](C)CCCN
MIC (Candida albicans [1]): 0.5 µg/mL (≈ 0.295 µM) | MIC (Aspergillus fumigatus [2]): 1 µg/mL (≈ 0.59 µM) | MIC (Candida albicans [3]): 0.5 µg/mL (≈ 0.295 µM) | ED50 (Mus musculus [6]): 1.02 mg/kg | MIC (Aspergillus fumigatus [4]): 0.5 µg/mL (≈ 0.295 µM) | Hemolytic activity (Mus musculus [5]): 60%

CCCCCCCCCCCCC[C@H](CC(=O)N[C@@H](C(=O)N[C@H](C)C(=O)N[C@@H](Cc1ccc(OCC(=O)N(C)C)cc1)C(=O)N[C@H](C(=O)N1C[C@H](O)C[C@H]1C(=O)N[C@@H](C(=O)N[C@H](C(=O)N1CC[C@H](O)[C@H]1C(=O)N[C@H](C(=O)NCC(=O)N[C@@H](C(N)=O)[C@@H](C)O)[C@H](O)CC(N)=O)[C@@H](C)O)[C@@H](C)O)C(C)C)[C@@H](C)O)OC(=O)[C@@H](C)CCCN
MIC (Candida albicans [1]): 1 µg/mL (≈ 0.612 µM) | MIC (Aspergillus fumigatus [2]): 1 µg/mL (≈ 0.612 µM) | MIC (Candida albicans [3]): 0.5 µg/mL (≈ 0.306 µM) | MIC (Aspergillus fumigatus [4]): 0.25 µg/mL (≈ 0.153 µM) | Hemolytic activity (Mus musculus [5]): 85%

CCCCCCCCCCCCC[C@H](CC(=O)N[C@@H](C(=O)N[C@H](C)C(=O)N[C@@H](Cc1ccc(OCC(=O)O)cc1)C(=O)N[C@H](C(=O)N1C[C@H](O)C[C@H]1C(=O)N[C@@H](C(=O)N[C@H](C(=O)N1CC[C@H](O)[C@H]1C(=O)N[C@H](C(=O)NCC(=O)N[C@@H](C(N)=O)[C@@H](C)O)[C@H](O)CC(N)=O)[C@@H](C)O)[C@@H](C)O)C(C)C)[C@@H](C)O)OC(=O)[C@@H](C)CCCN
MIC (Candida albicans [1]): 0.5 µg/mL (≈ 0.311 µM) | MIC (Aspergillus fumigatus [2]): 1 µg/mL (≈ 0.622 µM) | MIC (Candida albicans [3]): 0.5 µg/mL (≈ 0.311 µM) | MIC (Aspergillus fumigatus [4]): 0.125 µg/mL (≈ 0.0777 µM) | Hemolytic activity (Mus musculus [5]): 76%

CCCCCCCCCCCCC[C@H](CC(=O)N[C@@H](C(=O)N[C@H](C)C(=O)N[C@@H](Cc1ccc(O)c(N)c1)C(=O)N[C@H](C(=O)N1C[C@H](O)C[C@H]1C(=O)N[C@@H](C(=O)N[C@H](C(=O)N1CC[C@H](O)[C@H]1C(=O)N[C@H](C(=O)NCC(=O)N[C@@H](C(N)=O)[C@@H](C)O)[C@H](O)CC(N)=O)[C@@H](C)O)[C@@H](C)O)C(C)C)[C@@H](C)O)OC(=O)[C@@H](C)CCCN
MIC (Candida albicans [7]): 1.56 µg/mL (≈ 0.997 µM) | MIC [8]: 0.78 µg/mL (≈ 0.498 µM) | MIC (Candida albicans [9]): 0.78 µg/mL (≈ 0.498 µM) | MIC (Candida tropicalis): 1.56 µg/mL (≈ 0.997 µM) | MIC (Candida tropicalis; Candida tropicalis, read-out: MIC): 1.56 µg/mL (≈ 0.997 µM) | MIC (Candida parapsilosis): 1.56 µg/mL (≈ 0.997 µM) | Hemolytic activity (Mus musculus [5]): 100%

CCCCCCCCCCCCC[C@H](CC(=O)N[C@@H](C(=O)N[C@H](C)C(=O)N[C@@H](Cc1ccc(O)c(NC(=O)[C@H](N)CO)c1)C(=O)N[C@H](C(=O)N1C[C@H](O)C[C@H]1C(=O)N[C@@H](C(=O)N[C@H](C(=O)N1CC[C@H](O)[C@H]1C(=O)N[C@H](C(=O)NCC(=O)N[C@@H](C(N)=O)[C@@H](C)O)[C@H](O)CC(N)=O)[C@@H](C)O)[C@@H](C)O)C(C)C)[C@@H](C)O)OC(=O)[C@@H](C)CCCN
MIC (Candida albicans [1]): 2 µg/mL (≈ 1.21 µM) | MIC (Aspergillus fumigatus [2]): 2 µg/mL (≈ 1.21 µM) | MIC (Candida albicans [3]): 1 µg/mL (≈ 0.605 µM) | MIC (Aspergillus fumigatus [4]): 0.5 µg/mL (≈ 0.303 µM) | Hemolytic activity (Mus musculus [5]): 84%

— ChEMBL document CHEMBL1134139, “Synthesis and biological activity of novel macrocyclic antifungals. modification of the tyrosine moiety of the lipopeptidolactone FR901469” (2001)
